This note sets out measurements from PubChem BioAssay AID2247 (Johns Hopkins Ion Channel Center, 2010).

The whole screen tested about 300,000 compounds, of which about 1,200 (0.4%) were called active.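 The calls were made as follows: active = B-score over 3 SD under the library average, no early fluorescence shift, positive overall ratio signal; inactive = the rest.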 Shown is part of a subset that was picked to be rich in actives.

The target in this experiment is Short transient receptor potential channel 4 (Mus musculus) (UniProt Q9QUQ5). As to the kind of experiment: blockers of DAMGO-evoked TRPC4 calcium flux – Fluo4 calcium, HEK293 TRPC4beta/mu-opioid cells, primary screen (AID 2247). To be noted: at 10 µM; active compounds read low. Put shortly: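 Assay system: HEK293 cells with stable TRPC4beta plus mu-opioid receptor expression. Dosing: single dose. Measured by: Fluo4 Ca2+ flux fluorescence. Also added: DAMGO in two steps, submaximal then maximal. Read-out: B score from integrated Fluo4 fluorescence ratio.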
Short transient receptor potential channel 4 (Mus musculus), sequence (Q9QUQ5 whole entry, looked up): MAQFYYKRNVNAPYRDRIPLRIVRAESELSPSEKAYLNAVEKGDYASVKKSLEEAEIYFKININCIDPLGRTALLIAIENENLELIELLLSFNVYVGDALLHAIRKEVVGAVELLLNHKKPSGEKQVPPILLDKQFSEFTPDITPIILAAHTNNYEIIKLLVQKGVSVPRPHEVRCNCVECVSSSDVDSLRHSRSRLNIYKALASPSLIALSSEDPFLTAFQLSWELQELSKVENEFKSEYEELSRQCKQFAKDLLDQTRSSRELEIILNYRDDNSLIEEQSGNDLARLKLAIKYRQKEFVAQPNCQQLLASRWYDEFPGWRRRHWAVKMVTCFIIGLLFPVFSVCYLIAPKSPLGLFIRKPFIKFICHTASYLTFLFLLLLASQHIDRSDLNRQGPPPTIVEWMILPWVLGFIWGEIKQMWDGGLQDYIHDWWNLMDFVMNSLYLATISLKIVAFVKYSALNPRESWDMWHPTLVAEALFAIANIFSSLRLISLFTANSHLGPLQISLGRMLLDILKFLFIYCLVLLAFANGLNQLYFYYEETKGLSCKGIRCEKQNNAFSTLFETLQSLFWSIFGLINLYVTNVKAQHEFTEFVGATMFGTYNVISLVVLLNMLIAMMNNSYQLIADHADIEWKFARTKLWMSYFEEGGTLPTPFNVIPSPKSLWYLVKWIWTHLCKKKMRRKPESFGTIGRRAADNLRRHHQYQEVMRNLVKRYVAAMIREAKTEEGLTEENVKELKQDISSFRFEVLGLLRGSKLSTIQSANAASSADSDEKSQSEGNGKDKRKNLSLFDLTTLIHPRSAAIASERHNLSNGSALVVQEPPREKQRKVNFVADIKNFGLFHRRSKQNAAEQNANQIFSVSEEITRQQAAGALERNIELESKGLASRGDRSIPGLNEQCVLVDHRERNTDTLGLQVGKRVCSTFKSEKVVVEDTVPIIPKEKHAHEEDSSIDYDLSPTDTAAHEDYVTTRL
A general note: A change in cytosolic calcium serves as a functional read-out for many receptors and channels.
Consider `N#Cc1c(-c2ccccc2)nc(SCc2cccc(C(F)(F)F)c2)[nH]c1=O`, for which the B-score entry is “inactive”.

Consider `CCC(O)C1CCN(Cc2cn(-c3ccc(OC)cc3)nc2-c2cccc(F)c2)CC1` (configuration not stated), for which the B-score was -8 (active).

Regarding `Cc1ccc(S(=O)(=O)CC(=O)Nc2sc(C)c(C)c2C(N)=O)cc1`, the B-score result is “inactive”.

As to `OCC1(CCc2ccccc2)CCN(Cc2ccc3nsnc3c2)CC1`, the B-score was -7 (active).

For `COC(=O)c1onc(-c2c(OC)cc(OC)cc2OC)c1C(=O)OC`, the B-score result is “inactive”.

Take `CCCCCCCCCCOC(=O)Cn1c(COc2ccc(C)cc2)[n+](C)c2ccccc21`: the B-score entry was “inactive”.

As for `N#Cc1c(NC(=O)C2CC(Cl)=CCC2C(=O)O)sc2c1CCCCC2` (configuration not stated), the B-score is -6 (active).

For `O=C(c1cccc(C(=O)N2CCN(c3ccc(F)cc3)CC2)c1)N1CCN(c2ccc(F)cc2)CC1`, the B-score was -8 (active).

Consider `CC(C)c1nc(N2CCOCC2)c(C#N)c2c1COC(C)(C)C2`, for which the B-score result was “inactive”.

On to `Cc1cccc(C2C3=C(CCCC3=O)N=C3c4ccccc4C(=O)C32)c1` (configuration not stated), for which the B-score result is “inactive”.

For the molecule `Cc1ccc(-c2cc(=O)[nH]c(NCc3ccccc3)n2)cc1`, the B-score entry is “inactive”.

Consider `COc1ccc2[nH]c(=O)c(CN(Cc3cccnc3)S(=O)(=O)c3ccccc3F)cc2c1`, for which the B-score result was “inactive”.

For the molecule `CCc1ccc(C(=O)COC(=O)c2ccco2)cc1`, the B-score result was “inactive”.

Regarding `CC(C)(C)c1cc2cccnc2n1Cc1ccccc1`, the B-score was -7 (active).

Regarding `Cc1ccc(C(=O)Nc2nnc(C3=COCCO3)o2)cc1C`, the B-score was -6 (active).

Regarding `COc1cccc(CNc2nc(C(F)(F)F)nc3ccccc23)c1`, the B-score result is “inactive”.

Take `O=C(c1cc(C(=O)N2CCN(c3ccc(F)cc3)CC2)cc([N+](=O)[O-])c1)N1CCN(c2ccc(F)cc2)CC1`: the B-score entry is “inactive”.

For the molecule `Cc1cc(CNC(=O)c2cccc([N+](=O)[O-])c2)c2ccccc2n1`, the B-score result was “inactive”.

`CC(C)(C)c1cc2cccnc2n1Cc1cccc(F)c1`: the B-score is -6 (active).

Regarding `CC(C)c1ccc(S(=O)(=O)N2CCC3(CC2)OCCO3)cc1`, the B-score result is “inactive”.

As for `COc1ccnc2c1c(=O)n(Cc1cccc(F)c1)c(=O)n2C`, the B-score entry was “inactive”.

With `CN(Cc1ccccc1F)C(=O)C(Cc1ccccc1)NC(=O)c1ccccc1` (configuration not stated), the B-score entry is “inactive”.

In the case of `Cc1ccc(S(=O)(=O)N(CC(O)CN2CCCCC2)c2cccc([N+](=O)[O-])c2)cc1` (configuration not stated), the B-score entry is “inactive”.

Turning to `NC(=O)c1cc2ccccc2o/c1=N/NC(=O)c1cccc(F)c1`, the B-score entry was “inactive”.

As for `COc1ccc(C(=O)C2CCCN(Cc3ccc4nonc4c3)C2)c(C)c1` (configuration not stated), the B-score entry was “inactive”.

Consider `Cc1ccc(-c2nn(-c3cccc(F)c3)cc2CNCCc2ccncc2)o1`, for which the B-score entry is “inactive”.

On to `CCOC(=O)c1cc(C#N)c(N2CCCCC2)nc1-c1ccccc1`, for which the B-score was -8 (active).

As to `Cc1ccc(-n2c(C)cc(C(=O)CSc3nnc4ccccn34)c2C)cc1`, the B-score entry is “inactive”.

On to `Cc1ccc(Nc2ccc(C(N)=O)cc2[N+](=O)[O-])cc1`, for which the B-score entry is “inactive”.

On to `COc1cc(N2CCCC2)c(OC)cc1/C=C(/C#N)c1cccc(Br)c1`, for which the B-score entry is “inactive”.

On to `Cc1ccc(O)c(CNc2nc3ccccc3[nH]2)c1`, for which the B-score is -7 (active).

Turning to `O=[N+]([O-])c1ccccc1Nc1ccc(O)cc1`, the B-score is -6 (active).

Turning to `CCCn1nc(NS(=O)(=O)c2ccc(F)cc2)c2cc3ccccc3nc21`, the B-score result was “inactive”.

As to `Cc1nc2ccccc2n1C(=O)N1CCOCC1`, the B-score entry was “inactive”.

As for `O=C(NC1CC1)C1CCCN(C(=O)NC2CCCCC2)C1` (configuration not stated), the B-score entry was “inactive”.

`Cc1cc(NC(=O)CN2C(=O)NC(C)(CCc3ccccc3)C2=O)no1` (configuration not stated): the B-score result is “inactive”.

With `CC1(C)OC(=O)C(=CNC(CO)C(=O)O)C(=O)O1` (configuration not stated), the B-score entry was “inactive”.

Turning to `Cc1ccc(S(=O)(=O)N2CCC(C)CC2)cc1C(=O)NCc1ccccn1`, the B-score result was “inactive”.

In the case of `O=C(COC(=O)/C=C/c1cccc(Cl)c1)NCCc1ccccc1`, the B-score entry was “inactive”.

Consider `CC(C)c1ccc(S(=O)(=O)N2CCN(C(=O)CN3C(=O)NC(C)(c4ccccc4)C3=O)CC2)cc1` (configuration not stated), for which the B-score result was “inactive”.

On to `N#Cc1cccc(Nc2c3c(nc4ccccc24)CCCC3)c1`, for which the B-score result was “inactive”.

`N#Cc1c(NC(=O)C2CCCO2)sc2c1CCCCC2` (configuration not stated): the B-score entry was “inactive”.

`O=C(Nc1ccc(N2CCCCC2)cc1)c1cc(S(=O)(=O)N2CCOCC2)ccc1F`: the B-score result was “inactive”.

In the case of `O/N=C(\C[n+]1ccccc1)c1ccc(Br)cc1`, the B-score entry was “inactive”.

Take `Cc1cc(C)n2nc(C(=O)OCC(=O)N(CCC#N)c3ccc(F)cc3)nc2n1`: the B-score result is “inactive”.

Regarding `CN(C)c1ccc(NC(=O)CN2C3CCCC2CC(NC(=O)c2ccccc2)C3)cc1` (configuration not stated), the B-score was -9 (active).

For the molecule `COc1ccc(CCN(C)C(=O)C2CCCN(Cc3ccc(OC)c(OC)c3)C2)cc1OC` (configuration not stated), the B-score result is “inactive”.

As to `CC1CCCCC1NC(=O)/C(C#N)=C/C=C/c1ccccc1[N+](=O)[O-]` (configuration not stated), the B-score result is “inactive”.

Turning to `CCCc1cc(=O)[nH]c(SCC(=O)Nc2sc3c(c2C#N)CCCC3)n1`, the B-score is -6 (active).

For the molecule `O=C(CSc1nc2ccccc2c(=O)n1CCCO)N1CCc2ccccc21`, the B-score was -7 (active).

Turning to `Cc1ccc(CN(C(=O)c2sc3ccccc3c2Cl)C2CCS(=O)(=O)C2)cc1` (configuration not stated), the B-score result was “inactive”.

On to `CC(C)n1c(-c2cccs2)nc2ccccc21`, for which the B-score result is “inactive”.

`CCOC(=O)N1CCN(S(=O)(=O)N2CCCC(C(=O)NCCCN3CCC(C)CC3)C2)CC1` (configuration not stated): the B-score entry was “inactive”.

With `CC1CCCN(CCOCCOc2ccccc2-c2ccccc2)C1` (configuration not stated), the B-score is -7 (active).

On to `COc1ccc(NC(=O)CN(C)C(=O)c2cc(-c3ccc(C)o3)nc3ccccc23)cc1`, for which the B-score entry is “inactive”.

Regarding `Oc1ccc(/C=N/Nc2nc(-c3ccccc3F)nc3ccccc23)c(O)c1`, the B-score entry is “inactive”.

Consider `O=C(NNC(=S)NCc1ccccc1)c1ccc(OC(F)F)cc1`, for which the B-score result was “inactive”.

`CC(NCc1ccccc1OC1CCCC1)c1ccccc1` (configuration not stated): the B-score is -6 (active).

As to `COc1cccc(CNc2ncc(-c3ccccc3)n2C)c1`, the B-score result was “inactive”.

As to `CCCc1c(C(=O)N/N=C(\C)CCc2ccc(OC)cc2)nnn1-c1nonc1N`, the B-score entry was “inactive”.

Turning to `C[N+](C)(C)CCOP(=O)([O-])OC[C@H](O)CO`, the B-score entry is “inactive”.

As for `CC(=O)Oc1ccc(NC(=O)CCC2CCCCC2)c(C(=O)O)c1`, the B-score is -6 (active).

For `Cc1c(CCOC(=O)CC23CC4CC(CC(C)(C4)C2)C3)sc[n+]1Cc1ccc([N+](=O)[O-])cc1`, the B-score entry is “inactive”.

Consider `Nc1ccc(Cl)c(S(=O)(=O)Nc2ccccc2Cl)c1`, for which the B-score result is “inactive”.

On to `COc1ccc(CN(C)Cc2nc3cc(OC)c(OC)cc3c(=O)[nH]2)c(OC)c1`, for which the B-score entry is “inactive”.

For the molecule `CCCCC(c1nnnn1CS(=O)(=O)c1ccc(C)cc1)N1CCC(C(N)=O)CC1` (configuration not stated), the B-score entry was “inactive”.

As to `CC(=O)Nc1ccc(NC(=O)COc2ccccc2C(=O)Nc2cccc(Cl)c2Cl)cc1`, the B-score entry is “inactive”.

`CCn1c(COc2cccc(OC)c2)nnc1SCC(=O)N1CCOCC1`: the B-score entry was “inactive”.

With `CC(C)Oc1ccc(CCC(=O)NNC(=S)NCc2ccccc2)cc1`, the B-score was -6 (active).

As for `FC(F)Oc1ccccc1NC(=S)Nc1cccc(Cl)c1Cl`, the B-score is -7 (active).

On to `O=C(CN1CCN(c2ccccc2F)CC1)c1ccc2c(c1)OCO2`, for which the B-score result is “inactive”.

Consider `Oc1ccc(-c2nnc(Nc3ccccc3)c3ccccc23)cc1`, for which the B-score entry was “inactive”.

Regarding `O=C(Nc1cccc(S(=O)(=O)NC2=NCCC2)c1)C1CCCCC1`, the B-score result is “inactive”.

On to `Fc1ccccc1COc1cccc2cccnc12`, for which the B-score result was “inactive”.

For the molecule `O=C(O)c1ccccc1C(=O)NC1=NN(c2ccccc2)CC1`, the B-score result is “inactive”.

Consider `CCCCn1c(N)c(N(CCOC)C(=O)c2cccc(S(=O)(=O)N3CCCCC3)c2)c(=O)[nH]c1=O`, for which the B-score entry was “inactive”.

On to `N#CCCCn1c(O)c(N=NC(=O)C(O)c2ccccc2)c2ccccc21` (configuration not stated), for which the B-score entry was “inactive”.

Regarding `CC(C)Cc1nc(Cl)c(C#N)c2c1CCC2`, the B-score entry is “inactive”.

Turning to `COc1ccc(-n2ncc3c(N4CCc5ccccc54)ncnc32)cc1`, the B-score is -7 (active).

Take `COc1ccc(CCN(C)CCN2C(=O)c3ccccc3C2=O)cc1OC`: the B-score is -8 (active).

For `Nc1nc(-c2ccccc2)cc(-c2ccccc2)n1`, the B-score result was “inactive”.

As to `COc1cc(CN2CCCC(C(=O)c3ccc(SC)cc3)C2)cc(Cl)c1O` (configuration not stated), the B-score result was “inactive”.

Take `Cc1cccc(NS(=O)(=O)c2ccc(C)c(C(N)=O)c2)c1`: the B-score entry was “inactive”.

As to `CC(c1ccccn1)N(C)C(=O)c1ccc2nc(Cc3cccc(Cl)c3)oc2c1` (configuration not stated), the B-score entry was “inactive”.

Turning to `CC1C(=O)N2CCCc3cc(S(=O)(=O)NCc4ccc(F)cc4)cc1c32` (configuration not stated), the B-score result is “inactive”.

As for `CCN(CC)S(=O)(=O)c1ccc(Cl)c(C(=O)NCCN2CCOCC2)c1`, the B-score entry is “inactive”.

As to `COc1cc(CN2CCC(C(N)=O)CC2)ccc1OCc1ccccc1`, the B-score result was “inactive”.

On to `COc1ccc(CNC(=O)[C@@H]2CC=C[C@@H]3CCN(C4CC4)C(=O)[C@@H]32)cc1`, for which the B-score result is “inactive”.

On to `CCc1nn(CCCC(=O)Nc2ccc(C)c(C)c2)c(=O)c2cc3occc3n12`, for which the B-score entry is “inactive”.

As for `COc1ccccc1CC(=O)Nc1ccc(F)cc1F`, the B-score entry was “inactive”.

On to `CN(CC(=O)N1CCN(c2ccccc2)CC1)S(=O)(=O)c1cccs1`, for which the B-score entry is “inactive”.

For the molecule `CCc1nc(SCC(=O)Nc2ccccc2OC)n[nH]1`, the B-score entry is “inactive”.

With `COc1ccccc1C(=O)N(Cc1ccc(C)o1)C1CCS(=O)(=O)C1` (configuration not stated), the B-score entry was “inactive”.

On to `CSCC[C@H](NC(=O)NCc1cccs1)C(=O)O`, for which the B-score result was “inactive”.

Turning to `Cc1ccc(-n2c(C)cc(/C=N\NC(=O)CC(=O)NC(C)C)c2C)cc1`, the B-score entry was “inactive”.

For `COc1ccccc1NC(=S)NC(=O)C(C)C`, the B-score entry is “inactive”.

In the case of `CN(C)CCN(C(=O)C1CCCCC1)c1nc2cc3c(cc2s1)OCO3`, the B-score was -6 (active).

With `Cn1c(SCC(=O)N2CCCc3ccccc32)nc2ccccc2c1=O`, the B-score result was “inactive”.

Turning to `COc1ccc(-n2cc(CN(C)Cc3n[nH]c(=O)[nH]3)c(-c3cccc(F)c3)n2)cc1`, the B-score result was “inactive”.

Turning to `CCOc1ccc(CCNC(=O)CN2C(=O)NC3(CCc4ccccc43)C2=O)cc1OCC` (configuration not stated), the B-score result is “inactive”.

Consider `O=C(CSc1ncnc2c1oc1ccccc12)NC1CCCC1`, for which the B-score result is “inactive”.

Regarding `Cc1cc(N/N=C/c2ccccc2F)c2ccccc2n1`, the B-score is -8 (active).

Regarding `O=C(Cn1ncc2c3ccccc3n(Cc3ccccc3)c2c1=O)NCc1ccccn1`, the B-score result is “inactive”.

On to `Nc1ccc(OCC(O)C[n+]2ccc(CCS(=O)(=O)[O-])cc2)cc1` (configuration not stated), for which the B-score result is “inactive”.

Consider `Cc1ccc(-c2csc(NCCc3nc4cc(Cl)c(Cl)cc4n3CCOCCO)n2)cc1`, for which the B-score result was “inactive”.

Regarding `Cc1ccc(CN2CCC(n3nccc3NC(=O)CCCc3ccccc3)CC2)o1`, the B-score result was “inactive”.

With `CC(=O)Nc1ccc(NC(=O)C2CCCN2S(=O)(=O)c2cccc(C(F)(F)F)c2)cc1` (configuration not stated), the B-score entry is “inactive”.
